From ChEMBL document CHEMBL2150991, “Synthesis of novel N-branched acyclic nucleoside phosphonates as potent and selective inhibitors of human, Plasmodium falciparum and Plasmodium vivax 6-oxopurine phosphoribosyltransferases” (J Med Chem, 2012)
Converted amounts (≈) assume the structure as drawn.

How the values were obtained:
CCRF-CEM = experiment: Cytostatic activity against human CCRF-CEM cells; assay type: ADME, cell-based
[1] = Cytotoxicity african green monkey Vero cells; assay type: cell-based; conditions: chlorocebus sabaeus
[2] = Inhibition of Plasmodium vivax HGPRT using Prib-PP as substrate by spectrophotometric assay in presence of guanine
Procedure, shortened: (§1)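 Continuous spectrophotometric assay at 25 °C in 0.1 M Tris-HCl, 10 mM MgCl₂, pH 7.4. PRib-PP is the variable substrate. Guanine is held fixed at a saturating 60 μM. Values are apparent Ki, since only one concentration of the second substrate was used. Each was calculated from Km(app) = Km(1 + [I]/Ki(app)).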

[3] = molecular target: T1, Hypoxanthine-guanine phosphoribosyltransferase (Homo sapiens, UniProt P00492); experiment: Inhibition of human HGPRT using Prib-PP as substrate by spectrophotometric assay in presence of guanine; procedure, shortened: as §1
T1 sequence (P00492 whole entry): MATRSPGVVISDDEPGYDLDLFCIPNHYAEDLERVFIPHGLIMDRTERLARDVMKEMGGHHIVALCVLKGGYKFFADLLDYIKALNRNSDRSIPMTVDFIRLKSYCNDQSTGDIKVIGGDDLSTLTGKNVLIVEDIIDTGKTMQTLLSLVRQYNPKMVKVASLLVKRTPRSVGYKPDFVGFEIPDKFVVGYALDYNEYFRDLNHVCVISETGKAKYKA

HL-60 = experiment: Cytostatic activity against human HL60 cells; assay type: ADME, cell-based
[4] = Inhibition of Plasmodium falciparum recombinant HGPRT expressed in Escherichia coli using Prib-PP as substrate by spectrophotometric assay in presence of guanine; procedure, shortened: as §1
L1210 = experiment: Cytostatic activity against mouse L1210 cells; assay type: ADME, cell-based
[5] = Cytostatic activity against human HeLaS3 cells; assay type: ADME, cell-based; conditions: hela s3
[6] = Cytotoxicity against human HEL cells; assay type: cell-based
[7] = Cytotoxicity against cat CRFK cells; assay type: cell-based, Felis catus

| SMILES | Ki [3] [nM] | Activity (CCRF-CEM) | CC50 [1] [µg/mL] | Ki [2] [µM] | Activity (HL-60) | Ki [4] [nM] | Activity (L1210) | Activity [5] | CC50 [6] [µg/mL] | CC50 [7] [µg/mL] |
| --- | --- | --- | --- | --- | --- | --- | --- | --- | --- | --- |
| CCOC(=O)CN(CCn1cnc2c(=O)[nH]c(N)nc21)CCP(=O)(O)O | 100 | Non-toxic | > 100 | 1.5 | Non-toxic | 1700 | Non-toxic | Non-toxic | > 100 | > 100 |
| COC(=O)CCN(CCn1cnc2c(=O)[nH]c(N)nc21)CCP(=O)(O)O | 500 | Non-toxic | > 100 | 4 | Non-toxic | 100 | Non-toxic | Non-toxic | > 100 | > 100 |
| COC(=O)CCCN(CCn1cnc2c(=O)[nH]c(N)nc21)CCP(=O)(O)O | 100 | Non-toxic | > 100 | > 200 | Non-toxic | 1300 | Non-toxic | Non-toxic | > 100 | > 100 |
| N#CCN(CCn1cnc2c(=O)[nH]c(N)nc21)CCP(=O)(O)O |  | Non-toxic | > 100 |  | Non-toxic |  | Non-toxic | Non-toxic | 53 (≈ 155 µM) | > 100 |
| N#CCCN(CCn1cnc2c(=O)[nH]c(N)nc21)CCP(=O)(O)O | 70 | Non-toxic | > 100 | 0.3 | Non-toxic | 200 | Non-toxic | Non-toxic | > 100 | > 100 |
| N#CCCCN(CCn1cnc2c(=O)[nH]c(N)nc21)CCP(=O)(O)O | 600 | Non-toxic | > 100 | 8 | Non-toxic | 4000 | Non-toxic | Non-toxic | > 100 | > 100 |
| Nc1nc2c(ncn2CCN(CCP(=O)(O)O)CC(=O)O)c(=O)[nH]1 | 1400 | Non-toxic | > 100 | 28 | Non-toxic | 700 | Non-toxic | Non-toxic | > 100 | > 100 |
| Nc1nc2c(ncn2CCN(CCC(=O)O)CCP(=O)(O)O)c(=O)[nH]1 | 150 | Non-toxic | > 100 | 0.05 | Non-toxic | 200 | Non-toxic | Non-toxic | > 100 | > 100 |
| Nc1nc2c(ncn2CCN(CCCC(=O)O)CCP(=O)(O)O)c(=O)[nH]1 | 100 | Non-toxic | > 100 | 25 | Non-toxic |  | Non-toxic | Non-toxic | > 100 | > 100 |
| Nc1nc2c(ncn2CCN(CCP(=O)(O)O)CCP(=O)(O)O)c(=O)[nH]1 | 200 | Non-toxic | > 100 | 0.9 | Non-toxic | 300 | Non-toxic | Non-toxic | > 100 | > 100 |
| N#CCCCN(CCn1cnc2c(=O)[nH]cnc21)CCP(=O)(O)O | 29000 | Non-toxic | > 100 | > 230 | Non-toxic | 6000 | Non-toxic | Non-toxic | > 100 | > 100 |
| O=c1[nH]cnc2c1ncn2CCN(CCP(=O)(O)O)CCP(=O)(O)O | 3000 | Non-toxic | > 100 | 13 | Non-toxic |  | Non-toxic | Non-toxic | > 100 | > 100 |
| Nc1nc2c(ncn2CCN(CCO)CCP(=O)(O)O)c(=O)[nH]1 | 70 | Non-toxic |  | 1.4 | Non-toxic | 200 | Non-toxic | Non-toxic | > 100 |  |
| Nc1nc2c(ncn2CCNCCP(=O)(O)O)c(=O)[nH]1 |  | Non-toxic |  | 11 | Non-toxic | 16000 | Non-toxic | Non-toxic | > 100 |  |
| O=c1[nH]cnc2c1ncn2CCNCCP(=O)(O)O |  | Non-toxic |  | ≥ 250 | Non-toxic | ≥ 200000 | Non-toxic | Non-toxic | > 100 |  |

Now from value to compound, other results behind:

| Ki [3] [nM] | SMILES | Activity (CCRF-CEM) | CC50 [1] [µg/mL] | Ki [2] [µM] | Activity (HL-60) | Ki [4] [nM] | Activity (L1210) | Activity [5] | CC50 [6] [µg/mL] | CC50 [7] [µg/mL] |
| --- | --- | --- | --- | --- | --- | --- | --- | --- | --- | --- |
| 2600 | CCOC(=O)CN(CCn1cnc2c(=O)[nH]cnc21)CCP(=O)(O)O | Non-toxic | > 100 | 11 | Non-toxic | 1900 | Non-toxic | Non-toxic | > 100 | > 100 |
| > 200000 | COC(=O)CCN(CCn1cnc2c(=O)[nH]cnc21)CCP(=O)(O)O | Non-toxic | > 100 | 21 | Non-toxic | 100 | Non-toxic | Non-toxic | > 100 | > 100 |
| 22000 | COC(=O)CCCN(CCn1cnc2c(=O)[nH]cnc21)CCP(=O)(O)O | Non-toxic | > 100 | > 250 | Non-toxic | ≥ 220000 | Non-toxic | Non-toxic | > 100 | > 100 |
| 35000 | N#CCN(CCn1cnc2c(=O)[nH]cnc21)CCP(=O)(O)O | Non-toxic | > 100 | 47 | Non-toxic | ≥ 250000 | Non-toxic | Non-toxic | > 100 | > 100 |
| 2400 | N#CCCN(CCn1cnc2c(=O)[nH]cnc21)CCP(=O)(O)O | Non-toxic | > 100 | 0.7 | Non-toxic | 200 | Non-toxic | Non-toxic | > 100 | > 100 |
| 32000 | O=C(O)CN(CCn1cnc2c(=O)[nH]cnc21)CCP(=O)(O)O | Non-toxic | > 100 | 178 | Non-toxic |  | Non-toxic | Non-toxic | > 100 | > 100 |
| > 240000 | O=C(O)CCN(CCn1cnc2c(=O)[nH]cnc21)CCP(=O)(O)O | Non-toxic | > 100 | 41 | Non-toxic | 400 | Non-toxic | Non-toxic | > 100 | > 100 |
| 5400 | O=C(O)CCCN(CCn1cnc2c(=O)[nH]cnc21)CCP(=O)(O)O | Non-toxic | > 100 | 1.6 | Non-toxic | ≥ 210000 | Non-toxic | Non-toxic | > 100 | > 100 |
| 5500 | O=c1[nH]cnc2c1ncn2CCN(CCO)CCP(=O)(O)O | Non-toxic | > 100 | 21 | Non-toxic | 2600 | Non-toxic | Non-toxic | > 100 | > 100 |
